According to publication PMC2998688 (British Journal of Pharmacology, 2010):
Where “and” joins values, the source holds several entries; their conditions need not be identical. Equal entries are not always repeated.

Legend:
[1] = biological target: rat IP3R1 (recombinant, expressed in DT40 cells) (Rattus norvegicus, UniProt P29994); assay: Ca2+ release from intracellular stores of permeabilized DT40-IP3R1 cells; format: cell-based; settings: for fold more potent than IP3 in functional assays: Ca2+ release, relative to IP3
IP3R1^R568Q = IP3R1^R568Q (Rattus norvegicus, UniProt P29994, DEL318-332/R568Q); assay: Ca2+ release from permeabilized DT40 cells expressing only IP3R1^R568Q; format: cell-based
Procedure, shortened: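 Mag-fluo-4 AM (20 µM, 1 h, 20°C) loaded into DT40 cells lacking endogenous IP3R and stably expressing mutant rat IP3R1. Cells were saponin-permeabilized (10 µg·mL−1) into Mg2+-free CLM with 10 µM FCCP, free Ca2+ ~220 nM. Stores were loaded with 1.5 mM MgATP before test compound was added. Fluorescence was read at 485/520 nm, 20°C. Release is a fraction of ATP-dependent uptake, Hill-fitted for EC50, with ΔpEC50 versus wild type from log values. Three determinations per experiment, 4–6 experiments.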

IP3R1^R504Q = IP3R1^R504Q (Rattus norvegicus, UniProt P29994, DEL318-332/R504Q); assay: Ca2+ release from permeabilized DT40 cells expressing only IP3R1^R504Q; format: cell-based
full-length IP3R1 = full-length IP3R1 (Rattus norvegicus, UniProt P29994); format: binding; settings: full-length IP3R1, TEM
[2] = biological target: NT (residues 1–604) of IP3R1 (Rattus norvegicus, UniProt P29994, DEL318-332); assay: Equilibrium-competition 3H-IP3 binding to the NT fragment; settings: for Binding ΔpKd, IP3 / AdA: pair IP3 / AdA
Procedure, shortened: (§1)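 Rat IP3R1 N-terminal fragment (residues 1–604, lacking S1 site), His6-tagged, wild type or point mutant, expressed in E. coli BL21(DE3) as bacterial lysate (~1–10 µg protein). Competed against 1.5 nM 3H-IP3 for 5 min at 4°C in TEM (50 mM Tris, 1 mM EDTA, pH 8.3) or, for wild-type NT only, CLM (pH 7.0). Counted after PEG precipitation. Hill fit; Kd by Cheng–Prusoff; ΔpKd from log values.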

[3] = biological target: NT^R568Q fragment of IP3R1 (Rattus norvegicus, UniProt P29994, DEL318-332/R568Q); assay: Equilibrium-competition 3H-IP3 binding to NT^R568Q
Procedure, shortened: as §1

[4] = biological target: NT^R504Q fragment of IP3R1 (Rattus norvegicus, UniProt P29994, DEL318-332/R504Q); assay: Equilibrium-competition 3H-IP3 binding to NT^R504Q; settings: TEM
Procedure, shortened: as §1

[5] = biological target: IBC (IP3-binding core, residues 224–604 of IP3R1) (Rattus norvegicus, UniProt P29994); assay: Equilibrium-competition 3H-IP3 binding to the IBC; settings: CLM
Procedure, shortened: (§2)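 His6-tagged rat IP3R1 IBC (residues 224–604, S1 site included), wild type or point mutant, expressed in E. coli BL21(DE3) (0.5 mM IPTG, 20 h, 15°C). Lysate (~1–10 µg protein) incubated 5 min at 4°C in CLM (pH 7.0, free Ca2+ 220 nM) with 3H-IP3 (0.75–3 nM) and competitor. PEG/γ-globulin precipitation, scintillation counting. Hill fit; Kd by Cheng–Prusoff; ΔpKd from log differences.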

[6] = biological target: IBC^R568Q fragment of IP3R1 (Rattus norvegicus, UniProt P29994, R568Q); assay: Equilibrium-competition 3H-IP3 binding to IBC^R568Q
Procedure, shortened: as §2

[7] = biological target: IBC^R504Q fragment of IP3R1 (Rattus norvegicus, UniProt P29994, R504Q); assay: Equilibrium-competition 3H-IP3 binding to IBC^R504Q; settings: CLM
Procedure, shortened: as §2

IP3R = settings: recalculated from published data; ref Takahashi et al., 1994a,b,c; cited from earlier work

Chain of IBC (IP3-binding core, residues 224–604 of IP3R1) (P29994 224-604): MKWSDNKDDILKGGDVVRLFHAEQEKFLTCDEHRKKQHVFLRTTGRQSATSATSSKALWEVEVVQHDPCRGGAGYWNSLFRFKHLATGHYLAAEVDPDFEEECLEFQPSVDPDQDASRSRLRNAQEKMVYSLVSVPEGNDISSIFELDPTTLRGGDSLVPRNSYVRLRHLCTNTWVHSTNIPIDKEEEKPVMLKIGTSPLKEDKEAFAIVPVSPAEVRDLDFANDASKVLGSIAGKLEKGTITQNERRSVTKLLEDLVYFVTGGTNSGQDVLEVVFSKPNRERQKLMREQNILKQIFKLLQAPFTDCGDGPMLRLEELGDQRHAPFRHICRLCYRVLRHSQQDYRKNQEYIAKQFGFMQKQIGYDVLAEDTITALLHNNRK
Chain of IP3R1^R504Q (P29994 1-2735 isoform P29994-2 R489Q): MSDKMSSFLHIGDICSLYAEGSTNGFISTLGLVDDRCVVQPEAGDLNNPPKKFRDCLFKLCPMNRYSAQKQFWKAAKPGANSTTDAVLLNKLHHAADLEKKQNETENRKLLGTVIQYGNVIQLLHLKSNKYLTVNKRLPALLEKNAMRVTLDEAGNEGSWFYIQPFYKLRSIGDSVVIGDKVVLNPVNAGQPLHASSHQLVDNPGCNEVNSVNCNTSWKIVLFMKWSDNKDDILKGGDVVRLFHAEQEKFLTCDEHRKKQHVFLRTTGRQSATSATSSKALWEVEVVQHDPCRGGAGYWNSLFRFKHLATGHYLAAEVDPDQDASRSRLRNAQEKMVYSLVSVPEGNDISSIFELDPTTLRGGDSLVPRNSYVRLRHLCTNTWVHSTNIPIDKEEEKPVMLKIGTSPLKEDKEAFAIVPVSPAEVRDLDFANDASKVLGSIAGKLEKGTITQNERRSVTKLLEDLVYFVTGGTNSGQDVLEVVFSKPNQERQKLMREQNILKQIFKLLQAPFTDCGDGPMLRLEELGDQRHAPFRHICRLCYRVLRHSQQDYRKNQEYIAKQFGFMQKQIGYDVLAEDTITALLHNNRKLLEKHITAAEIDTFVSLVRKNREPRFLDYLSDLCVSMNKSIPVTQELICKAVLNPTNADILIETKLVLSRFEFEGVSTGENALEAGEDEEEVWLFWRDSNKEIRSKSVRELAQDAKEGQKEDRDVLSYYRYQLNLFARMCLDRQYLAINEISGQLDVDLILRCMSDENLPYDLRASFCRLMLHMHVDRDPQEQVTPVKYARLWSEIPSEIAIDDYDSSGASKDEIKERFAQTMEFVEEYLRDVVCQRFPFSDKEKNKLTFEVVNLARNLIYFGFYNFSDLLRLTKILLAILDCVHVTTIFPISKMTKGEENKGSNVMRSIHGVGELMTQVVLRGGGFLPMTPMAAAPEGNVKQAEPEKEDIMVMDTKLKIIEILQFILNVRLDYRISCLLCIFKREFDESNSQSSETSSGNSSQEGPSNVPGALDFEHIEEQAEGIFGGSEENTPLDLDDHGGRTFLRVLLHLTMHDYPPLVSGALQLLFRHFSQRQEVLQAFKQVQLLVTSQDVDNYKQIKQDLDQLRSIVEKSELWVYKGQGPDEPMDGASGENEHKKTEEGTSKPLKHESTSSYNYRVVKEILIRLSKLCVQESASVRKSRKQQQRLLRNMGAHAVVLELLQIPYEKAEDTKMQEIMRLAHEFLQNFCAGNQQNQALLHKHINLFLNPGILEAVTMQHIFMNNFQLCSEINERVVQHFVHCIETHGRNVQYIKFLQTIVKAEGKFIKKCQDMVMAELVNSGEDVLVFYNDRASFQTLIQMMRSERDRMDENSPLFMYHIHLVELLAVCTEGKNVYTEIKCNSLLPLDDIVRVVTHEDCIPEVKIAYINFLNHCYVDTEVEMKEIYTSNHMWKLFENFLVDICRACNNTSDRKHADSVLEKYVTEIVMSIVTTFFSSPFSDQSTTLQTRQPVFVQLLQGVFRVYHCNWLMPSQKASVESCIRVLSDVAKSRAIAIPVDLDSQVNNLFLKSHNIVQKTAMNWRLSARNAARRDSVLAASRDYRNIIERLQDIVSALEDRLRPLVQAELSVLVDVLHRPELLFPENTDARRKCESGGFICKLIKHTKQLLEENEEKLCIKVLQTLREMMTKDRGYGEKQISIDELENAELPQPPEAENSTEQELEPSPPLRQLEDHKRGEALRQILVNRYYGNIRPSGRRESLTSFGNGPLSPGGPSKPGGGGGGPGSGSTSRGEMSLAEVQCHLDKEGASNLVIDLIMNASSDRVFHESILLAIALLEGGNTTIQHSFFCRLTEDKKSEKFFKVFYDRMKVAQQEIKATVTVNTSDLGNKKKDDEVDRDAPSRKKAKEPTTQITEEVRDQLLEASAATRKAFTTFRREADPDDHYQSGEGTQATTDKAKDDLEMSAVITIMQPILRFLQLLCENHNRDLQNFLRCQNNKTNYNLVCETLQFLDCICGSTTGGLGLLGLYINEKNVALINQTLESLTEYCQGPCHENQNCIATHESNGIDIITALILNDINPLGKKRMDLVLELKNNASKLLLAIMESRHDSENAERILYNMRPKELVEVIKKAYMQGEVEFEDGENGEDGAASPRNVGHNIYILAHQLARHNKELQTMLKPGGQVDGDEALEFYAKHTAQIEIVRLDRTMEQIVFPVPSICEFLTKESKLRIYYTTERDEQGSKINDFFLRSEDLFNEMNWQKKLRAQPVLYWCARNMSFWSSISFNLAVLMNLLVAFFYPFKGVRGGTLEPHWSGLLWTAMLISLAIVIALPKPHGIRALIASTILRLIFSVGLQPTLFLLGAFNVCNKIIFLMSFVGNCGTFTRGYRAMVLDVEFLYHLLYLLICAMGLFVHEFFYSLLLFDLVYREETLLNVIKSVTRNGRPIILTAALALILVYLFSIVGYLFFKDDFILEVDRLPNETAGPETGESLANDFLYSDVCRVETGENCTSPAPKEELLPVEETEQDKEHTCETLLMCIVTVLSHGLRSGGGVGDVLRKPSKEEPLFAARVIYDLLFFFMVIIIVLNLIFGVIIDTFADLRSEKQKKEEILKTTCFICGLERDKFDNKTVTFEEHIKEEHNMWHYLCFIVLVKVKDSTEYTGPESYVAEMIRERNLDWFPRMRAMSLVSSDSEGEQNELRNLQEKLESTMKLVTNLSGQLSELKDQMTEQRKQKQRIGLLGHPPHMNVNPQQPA
Chain of NT (residues 1–604) of IP3R1 (P29994 1-589 isoform P29994-2 limits assumed, stated change not applied): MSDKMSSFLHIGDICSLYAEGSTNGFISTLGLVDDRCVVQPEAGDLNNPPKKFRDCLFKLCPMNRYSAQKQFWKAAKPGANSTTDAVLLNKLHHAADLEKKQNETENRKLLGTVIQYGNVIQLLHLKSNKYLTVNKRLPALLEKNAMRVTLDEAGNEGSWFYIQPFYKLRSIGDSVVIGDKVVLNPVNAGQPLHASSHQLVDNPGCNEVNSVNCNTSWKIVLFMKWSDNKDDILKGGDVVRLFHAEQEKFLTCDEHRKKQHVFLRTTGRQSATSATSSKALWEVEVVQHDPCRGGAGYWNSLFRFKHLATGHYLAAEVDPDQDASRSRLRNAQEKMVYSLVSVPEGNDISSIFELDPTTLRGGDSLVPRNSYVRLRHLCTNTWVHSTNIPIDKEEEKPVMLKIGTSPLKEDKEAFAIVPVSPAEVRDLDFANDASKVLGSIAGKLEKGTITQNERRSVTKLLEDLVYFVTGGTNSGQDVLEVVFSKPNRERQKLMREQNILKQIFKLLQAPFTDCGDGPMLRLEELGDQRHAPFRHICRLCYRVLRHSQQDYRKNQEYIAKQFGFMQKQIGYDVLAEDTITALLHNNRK
Chain of IBC^R504Q fragment of IP3R1 (P29994 224-604 R504Q): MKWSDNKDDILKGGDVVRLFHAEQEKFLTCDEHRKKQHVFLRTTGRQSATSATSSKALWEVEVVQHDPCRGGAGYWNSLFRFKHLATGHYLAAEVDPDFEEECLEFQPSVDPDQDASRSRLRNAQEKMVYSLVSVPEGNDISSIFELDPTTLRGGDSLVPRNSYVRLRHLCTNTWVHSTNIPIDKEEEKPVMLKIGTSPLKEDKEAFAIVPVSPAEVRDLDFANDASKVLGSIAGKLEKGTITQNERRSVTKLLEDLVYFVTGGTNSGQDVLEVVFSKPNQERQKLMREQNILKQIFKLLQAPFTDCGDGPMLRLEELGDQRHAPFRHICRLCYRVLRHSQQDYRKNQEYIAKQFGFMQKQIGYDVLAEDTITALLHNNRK
Chain of IBC^R568Q fragment of IP3R1 (P29994 224-604 R568Q): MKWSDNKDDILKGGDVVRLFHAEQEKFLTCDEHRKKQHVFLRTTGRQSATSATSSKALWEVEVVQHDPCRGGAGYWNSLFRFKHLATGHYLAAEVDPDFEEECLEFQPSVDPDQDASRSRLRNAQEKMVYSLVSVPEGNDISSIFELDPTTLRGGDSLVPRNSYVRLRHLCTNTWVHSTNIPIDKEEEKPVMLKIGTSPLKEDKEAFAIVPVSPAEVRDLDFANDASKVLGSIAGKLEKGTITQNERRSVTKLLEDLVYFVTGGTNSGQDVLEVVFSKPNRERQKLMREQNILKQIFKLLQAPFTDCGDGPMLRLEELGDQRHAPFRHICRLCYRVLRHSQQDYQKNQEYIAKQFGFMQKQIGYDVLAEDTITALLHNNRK
Chain of NT^R504Q fragment of IP3R1 (P29994 1-589 isoform P29994-2 R489Q limits assumed): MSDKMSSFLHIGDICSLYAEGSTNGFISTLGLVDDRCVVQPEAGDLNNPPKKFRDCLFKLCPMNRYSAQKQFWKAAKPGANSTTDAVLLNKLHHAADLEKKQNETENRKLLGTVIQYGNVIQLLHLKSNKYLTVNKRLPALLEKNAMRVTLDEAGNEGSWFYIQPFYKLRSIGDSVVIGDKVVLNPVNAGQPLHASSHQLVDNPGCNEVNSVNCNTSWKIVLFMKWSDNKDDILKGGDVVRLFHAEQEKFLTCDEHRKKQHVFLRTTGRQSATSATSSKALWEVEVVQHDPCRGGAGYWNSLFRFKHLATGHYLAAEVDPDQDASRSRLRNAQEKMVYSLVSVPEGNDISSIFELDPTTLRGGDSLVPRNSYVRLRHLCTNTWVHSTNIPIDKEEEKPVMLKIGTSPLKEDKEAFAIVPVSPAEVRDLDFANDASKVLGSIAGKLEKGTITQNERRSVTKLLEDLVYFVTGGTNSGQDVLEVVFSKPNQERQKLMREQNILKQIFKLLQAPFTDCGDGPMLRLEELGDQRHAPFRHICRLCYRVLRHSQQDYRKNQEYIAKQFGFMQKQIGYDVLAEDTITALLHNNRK

Nc1ncnc2c1ncn2[C@@H]1O[C@H](CO)[C@@H](O[C@H]2O[C@H](CO)[C@@H](OP(=O)(O)O)[C@H](OP(=O)(O)O)[C@H]2O)[C@H]1OP(=O)(O)O [AdA, adenophostin A]
EC50 ([1]; Ca2+ release EC50, DT40 cells expressing wild-type IP3R1): 3 nM | EC50 ([1]; Ca2+ release pEC50 ± SEM, permeabilized DT40-IP3R1 cells, CLM): 3.09 nM | fold more potent than IP3 in functional assays ([1]; CLM): ~12 fold | fold more potent than IP3 in functional assays ([1]; CLM, listed as Adenophostin A): at least 12 fold | Ca2+ release, Release (%) ([1]; maximal Ca2+ release, fraction of ATP-dependent uptake, wild-type IP3R1): 78 ± 3% | Ca2+ release ΔpEC50, IP3 / AdA ([1]; pair IP3 / AdA, DT40-IP3R1 cells): 1.09 ± 0.05 | Ca2+ release nHill ± SEM ([1]; permeabilized DT40-IP3R1 cells, CLM): 1.4 ± 0.1 | EC50 (IP3R1^R568Q): 20 nM | Relative potency ΔpEC50, R568Q / wild-type IP3R1 (IP3R1^R568Q; Ca2+ release, IP3R1^R568Q vs IP3R1): 0.81 ± 0.07 | fold reduction of potency in IP3R1^R568Q cells (IP3R1^R568Q; Ca2+ release, vs wild-type IP3R1): sixfold | Ca2+ release nHill ± SEM (IP3R1^R568Q; IP3R1^R568Q): 1.0 ± 0.2 | Release (%) (IP3R1^R568Q; maximal Ca2+ release, IP3R1^R568Q): 53 ± 3% | EC50 (IP3R1^R504Q): 604 nM | Relative potency ΔpEC50, R504Q / wild-type IP3R1 (IP3R1^R504Q; Ca2+ release, IP3R1^R504Q vs IP3R1): 2.29 ± 0.06 | Ca2+ release nHill ± SEM (IP3R1^R504Q; IP3R1^R504Q): 1.3 ± 0.2 | Release (%) (IP3R1^R504Q; maximal Ca2+ release, IP3R1^R504Q): 61 ± 3% | Binding nHill ± SEM (full-length IP3R1): 1.5 ± 0.1 | nHill ± SEM ([2]; CLM): 1.3 ± 0.2 | Kd ([2]; Kd, CLM): 3.44 nM | fold greater affinity than IP3 ([2]; TEM): about 15 fold | nHill ± SEM ([2]; TEM): 1.0 ± 0.1 | Kd ([2]; pKd ± SEM, TEM): 0.141 nM | Binding ΔpKd, IP3 / AdA ([2]; CLM): 1.14 ± 0.21 | Binding ΔpKd, IP3 / AdA ([2]; TEM): 1.18 ± 0.12 | Kd [3]: 2.81 nM | nHill ± SEM ([3]; NT^R568Q, TEM): 1.3 ± 0.2 | Kd ([4]; Kd): 16.5 nM | nHill ± SEM [4]: 0.9 ± 0.1 | fold greater affinity than IP3 [5]: ~20 fold | nHill ± SEM [5]: 1.3 ± 0.3 | Kd ([5]; Kd): 0.31 nM | Binding ΔpKd, IP3 / AdA ([5]; pair IP3 / AdA): 1.37 ± 0.07 | Kd [6]: 9.48 nM | Relative affinity ΔpKd, R568Q / wild-type IBC ([6]; IBC^R568Q vs IBC, CLM): 1.49 ± 0.11 | fold reduction of affinity by the R568Q mutation ([6]; IBC^R568Q vs IBC, CLM): ~30 fold and 31 fold | nHill ± SEM ([6]; IBC^R568Q, CLM): 1.3 ± 0.6 | Relative affinity ΔpKd, R504Q / wild-type IBC ([7]; IBC^R504Q vs IBC): 2.55 ± 0.05 | fold reduction of affinity by the R504Q mutation ([7]; IBC^R504Q vs IBC): 353 fold | nHill ± SEM ([7]; IBC^R504Q): 1.5 ± 0.2 | Kd ([7]; Kd, IBC^R504Q): 149 nM | fold greater affinity than IP3 (IP3R): about 18 fold
